Experimental data as given in ChEMBL document CHEMBL3576866, “Discovery of a Cyclic Boronic Acid β-Lactamase Inhibitor (RPX7009) with Utility vs Class A Serine Carbapenemases” (J Med Chem, 2015).
pIC50, pKi: −log10 of the molar value.

What was measured:
[1] = target: Beta lactamase TEM-1 (Klebsiella pneumoniae) (UniProt Q7B899); test: Inhibition of Klebsiella pneumoniae KP1004 TEM-1 assessed as meropenem MIC at 4 ug/ml by broth microdilution method
Procedure, shortened: (§1)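 CLSI broth microdilution (M07-A9, 2012) MIC of the carbapenem against clinical serine carbapenemase-producing strain, tested alone and with the inhibitor held at a fixed 4 μg/mL.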

[2] = Volume of distribution in rat at 300 mg/kg, iv administered as 0.5 hrs infusion by HPLC-MS method; format: ADME, organism-based; details: in vivo
[3] = test system: Klebsiella pneumoniae; test: Inhibition of Klebsiella pneumoniae KP1004 KPC-2 assessed as meropenem MIC at 4 ug/ml by broth microdilution method; procedure, shortened: as §1
[4] = target: Beta-lactamase TEM (Enterobacter cloacae) (UniProt Q6W9J1); test: Inhibition of Enterobacter cloacae ECL1058 TEM-1 assessed as ertapenem MIC at 4 ug/ml by broth microdilution method
Beta-lactamase TEM (Enterobacter cloacae), sequence (Q6W9J1 as listed by the source): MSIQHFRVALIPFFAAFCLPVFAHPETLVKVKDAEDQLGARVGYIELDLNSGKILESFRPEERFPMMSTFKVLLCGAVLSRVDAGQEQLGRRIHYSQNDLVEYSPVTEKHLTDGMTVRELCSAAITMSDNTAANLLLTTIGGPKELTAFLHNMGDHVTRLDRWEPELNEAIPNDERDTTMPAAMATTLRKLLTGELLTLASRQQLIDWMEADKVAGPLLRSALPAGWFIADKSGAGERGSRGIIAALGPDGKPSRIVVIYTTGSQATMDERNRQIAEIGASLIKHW

[5] = test system: Klebsiella oxytoca; test: Inhibition of Klebsiella oxytoca KX1019 OXA-2 assessed as meropenem MIC at 4 ug/ml by broth microdilution method
[6] = target: Carbapenem-hydrolyzing beta-lactamase KPC (Klebsiella oxytoca) (UniProt Q848S6); test: Inhibition of Klebsiella oxytoca KX1017 KPC-2 assessed as biapenem MIC at 4 ug/ml by broth microdilution method
Carbapenem-hydrolyzing beta-lactamase KPC (Klebsiella oxytoca), sequence (Q848S6 whole entry, the tested form may be a part): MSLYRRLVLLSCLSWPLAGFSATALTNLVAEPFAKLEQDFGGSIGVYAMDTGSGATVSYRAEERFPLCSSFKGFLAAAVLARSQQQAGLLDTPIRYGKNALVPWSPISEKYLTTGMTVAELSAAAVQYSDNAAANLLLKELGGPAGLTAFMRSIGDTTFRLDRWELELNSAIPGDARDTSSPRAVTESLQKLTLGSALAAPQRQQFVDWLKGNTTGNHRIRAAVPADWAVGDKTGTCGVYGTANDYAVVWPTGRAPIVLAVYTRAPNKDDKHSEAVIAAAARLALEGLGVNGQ

[7] = test system: Klebsiella pneumoniae; test: Inhibition of Klebsiella pneumoniae KP1005 CTX-M-14 assessed as cefepime MIC at 4 ug/ml by broth microdilution method
[8] = Inhibition of Escherichia coli recombinant SHV-12 assessed as substrate nitrocefin degradation preincubated for 10 mins followed by substrate addition measured every 10 secs for 10 mins by spectrophotometric analysis
Procedure, shortened: (§2)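 β-Lactamases purified from overexpressing recombinant E. coli. Enzyme preincubated with inhibitor at varying concentrations for 10 min at room temperature in 50 mM Na phosphate pH 7.0, 0.1 mg/mL BSA. Then 50 μM nitrocefin (final) added and cleavage read at 490 nm every 10 s for 10 min. Ki derived by the Waley method.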

[9] = test system: Klebsiella pneumoniae; test: Inhibition of Klebsiella pneumoniae KP1087 SHV-11 assessed as meropenem MIC at 4 ug/ml by broth microdilution method; procedure, shortened: as §1
[10] = target: Beta-lactamase TEM (Enterobacter cloacae) (UniProt Q6W9J1); test: Inhibition of Enterobacter cloacae ECL1058 TEM-1 assessed as imipenem MIC at 4 ug/ml by broth microdilution method
[11] = target: Tissue-type plasminogen activator (Homo sapiens, UniProt P00750); test: Inhibition of tissue plasminogen activator (unknown origin) using GK-pNA as substrate preincubated for 10 mins followed by substrate addition measured for 30 mins by spectrophotometric analysis
Tissue-type plasminogen activator, sequence (P00750 whole entry): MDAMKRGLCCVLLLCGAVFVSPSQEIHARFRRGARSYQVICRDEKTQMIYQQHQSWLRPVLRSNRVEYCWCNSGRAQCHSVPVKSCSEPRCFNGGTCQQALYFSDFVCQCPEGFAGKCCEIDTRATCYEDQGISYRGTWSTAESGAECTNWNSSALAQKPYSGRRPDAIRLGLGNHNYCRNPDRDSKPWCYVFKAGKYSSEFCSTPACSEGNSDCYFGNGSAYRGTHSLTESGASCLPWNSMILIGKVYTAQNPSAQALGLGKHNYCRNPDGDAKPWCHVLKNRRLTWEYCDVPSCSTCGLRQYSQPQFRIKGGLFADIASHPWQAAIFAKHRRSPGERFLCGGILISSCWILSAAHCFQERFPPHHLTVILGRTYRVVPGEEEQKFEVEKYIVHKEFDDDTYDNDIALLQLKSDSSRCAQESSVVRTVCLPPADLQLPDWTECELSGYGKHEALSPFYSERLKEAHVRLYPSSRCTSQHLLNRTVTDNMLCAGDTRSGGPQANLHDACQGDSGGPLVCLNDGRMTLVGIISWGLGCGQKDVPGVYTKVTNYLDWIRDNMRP
Procedure, shortened: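 Tissue plasminogen activator (commercial) in 30 mM Tris-HCl, pH 8.5, 30 mM imidazole, 130 mM NaCl. Incubated with inhibitor at several concentrations for 10 min at 37 °C. GK-pNA (listed at 100 μM) was added and absorbance followed for 30 min. Rates were relative to a no-treatment control; IC50 is the concentration giving 50% inhibition.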

[12] = test system: Klebsiella pneumoniae; test: Inhibition of Klebsiella pneumoniae KP1004 KPC-2 assessed as biapenem MIC at 4 ug/ml by broth microdilution method; procedure, shortened: as §1
[13] = target: Beta-lactamase SHV-5 (Klebsiella pneumoniae) (UniProt P0A3M1); test: Inhibition of Klebsiella pneumoniae KP1011 SHV5 assessed as cefepime MIC at 4 ug/ml by broth microdilution method
Beta-lactamase SHV-5 (Klebsiella pneumoniae), sequence (P0A3M1 whole entry): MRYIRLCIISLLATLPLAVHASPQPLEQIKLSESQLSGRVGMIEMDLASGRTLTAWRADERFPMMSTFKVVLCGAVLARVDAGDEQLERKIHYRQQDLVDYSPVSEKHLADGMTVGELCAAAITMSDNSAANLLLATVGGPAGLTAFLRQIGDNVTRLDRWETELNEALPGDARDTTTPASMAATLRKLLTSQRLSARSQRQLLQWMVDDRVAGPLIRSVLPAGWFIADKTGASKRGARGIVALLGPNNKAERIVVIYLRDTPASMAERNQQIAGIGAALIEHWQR
Procedure, shortened: (§3)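 CLSI broth microdilution (M07-A9) against clinical strains expressing serine β-lactamases.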

[14] = target: Carbapenem-hydrolyzing beta-lactamase KPC (Klebsiella oxytoca) (UniProt Q848S6); test: Inhibition of Klebsiella oxytoca KX1019 KPC-2 assessed as meropenem MIC at 4 ug/ml by broth microdilution method; procedure, shortened: as §1
[15] = test system: Klebsiella pneumoniae; test: Inhibition of Klebsiella pneumoniae KP1084 SHV-11 assessed as ertapenem MIC at 4 ug/ml by broth microdilution method; procedure, shortened: as §1
[16] = test system: Klebsiella pneumoniae; test: In vivo inhibition of KPC in Klebsiella pneumoniae KP1074 in Swiss webster neutropenic mouse lung infection model assessed as biapenem deltalog10CFU in lung at 50 mg/kg, ip administered every 2 hrs starting at 2 hrs postinfection measured after 24 hrs; format: functional
[17] = test system: Klebsiella pneumoniae; test: Inhibition of Klebsiella pneumoniae KP1004 SHV-11 assessed as imipenem MIC at 4 ug/ml by broth microdilution method; procedure, shortened: as §1
[18] = Inhibition of Escherichia coli recombinant KPC-2 assessed as substrate nitrocefin degradation preincubated for 10 mins followed by substrate addition measured every 10 secs for 10 mins by spectrophotometric analysis; procedure, shortened: as §2
[19] = target: Carbapenem-hydrolyzing beta-lactamase KPC (Klebsiella oxytoca) (UniProt Q848S6); test: Inhibition of Klebsiella oxytoca KX1017 KPC-2 assessed as meropenem MIC at 4 ug/ml by broth microdilution method; procedure, shortened: as §1
[20] = Volume of distribution in rat at 1000 mg/kg, iv administered as 0.5 hrs infusion by HPLC-MS method; format: ADME, organism-based; details: in vivo
[21] = target: Carbapenem-hydrolyzing beta-lactamase KPC (Klebsiella oxytoca) (UniProt Q848S6); test: Inhibition of Klebsiella oxytoca KX1019 KPC-2 assessed as imipenem MIC at 4 ug/ml by broth microdilution method
[22] = AUC (0 to infinity) in rat at 300 mg/kg, iv administered as 0.5 hrs infusion by HPLC-MS method; format: ADME, organism-based; parameters: dose 300 mg/kg, time infinity, route intravenous; details: in vivo
[23] = test system: Klebsiella oxytoca; test: Inhibition of Klebsiella oxytoca KX1001 OXA-2 assessed as cefepime MIC at 4 ug/ml by broth microdilution method; procedure, shortened: as §3
[24] = target: Urokinase-type plasminogen activator (Homo sapiens, UniProt P00749); test: Inhibition of urokinase (unknown origin) using NGK-pNA as substrate preincubated for 10 mins followed by substrate addition measured for 30 mins by spectrophotometric analysis
Procedure, shortened: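 Urokinase, from a commercial source, in 50 mM Tris-HCl, pH 8.5, 38 mM NaCl. Mixed with inhibitor at various concentrations for 10 min at 37 °C, then NGK-pNA (listed at 100 μM) added and absorbance monitored for 30 min. Rates were relative to untreated; IC50 is the concentration giving 50% inhibition.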

[25] = Inhibition of chymotrypsin (unknown origin) using Suc-AAPF-AMC as substrate preincubated for 10 mins followed by substrate addition measured for 30 mins by spectrophotometric analysis; parameters: species or system Homo sapiens
Procedure, shortened: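 Chymotrypsin, from a commercial source, in 20 mM Tris-HCl, pH 8, 150 mM NaCl, 2.5 mM CaCl2. Incubated 10 min at 37 °C with varied inhibitor concentrations. Suc-AAPF-AMC (listed at 10 μM) was added and the reaction read for 30 min. Rates were relative to untreated; IC50 is the concentration giving 50% inhibition.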

[26] = target: Beta-lactamase (Klebsiella pneumoniae) (UniProt Q93LQ9); test: Inhibition of Klebsiella pneumoniae KP1084 KPC-3 assessed as meropenem MIC at 4 ug/ml by broth microdilution method; procedure, shortened: as §1
Beta-lactamase (Klebsiella pneumoniae), sequence (Q93LQ9 as listed by the source): as the sequence (Q848S6 whole entry, the tested form may be a part) above

[27] = target: Carbapenem-hydrolyzing beta-lactamase KPC (Klebsiella pneumoniae) (UniProt Q9F663); test: Inhibition of Klebsiella pneumoniae KP1084 KPC-3 assessed as biapenem MIC at 4 ug/ml by broth microdilution method
Carbapenem-hydrolyzing beta-lactamase KPC (Klebsiella pneumoniae), sequence (Q9F663 whole entry, the tested form may be a part): as the sequence (Q848S6 whole entry, the tested form may be a part) above

[28] = AUC (0 to infinity) in rat at 100 mg/kg, iv administered as 0.5 hrs infusion by HPLC-MS method; format: ADME, organism-based; parameters: dose 100 mg/kg, route intravenous, time infinity; details: in vivo
[29] = Volume of distribution at steady state in human at 1 g administered as 3 hrs of infusion; format: ADME, organism-based; details: in vivo, iv, read-out: Vdss
Procedure, shortened: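 Healthy volunteers received 3 h infusions. Plasma concentrations were fit to a noncompartmental model to derive steady-state volume of distribution at the 1 g dose.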

Beta lactamase TEM-1 (Klebsiella pneumoniae), sequence (Q7B899 as listed by the source): as the sequence (Q6W9J1 as listed by the source) above

## O=C(O)C[C@@H]1CC[C@H](NC(=O)Cc2cccs2)B(O)O1 [VABORBACTAM]
[1]
  MIC: < 0.06 µg/mL
[2]
  Vd: 0.48 L/kg
[3]
  MIC: ≤ 0.06 µg/mL
[4]
  MIC: 0.25 µg/mL
[5]
  MIC: < 0.06 µg/mL
[6]
  MIC: < 0.06 µg/mL
[7]
  MIC: 4 µg/mL
[8]
  pKi: 7.54
[9]
  MIC: 1 µg/mL
[10]
  MIC: 0.25 µg/mL
[11]
  pIC50: < 3.00
[12]
  MIC: ≤ 0.06 µg/mL
[13]
  MIC: 0.25 µg/mL
[14]
  MIC: < 0.06 µg/mL
[15]
  MIC: 4 µg/mL
[16]
  deltalog10CFU: -2.19
[17]
  MIC: ≤ 0.06 µg/mL
[18]
  pKi: 7.16
[19]
  MIC: < 0.06 µg/mL
[20]
  Vd: 0.55 L/kg
[21]
  MIC: 0.13 µg/mL
[22]
  AUC(0-inf): 239 µg·h/mL
[23]
  MIC: 0.5 µg/mL
[24]
  pIC50: < 3.00
[25]
  pIC50: < 3.00
[26]
  MIC: 0.5 µg/mL
[27]
  MIC: 0.25 µg/mL
[28]
  AUC(0-inf): 64 µg·h/mL
[29]
  Vd: 21 L
